Assay outcomes deposited in PubChem by Sanford-Burnham Center for Chemical Genomics.
SUMO1 PPI mod – modulators of SUMO1 protein-protein interactions, primary screen, biochemical, uHTS; SUMO1 binding to a labelled peptide, TR-FRET, 1 h; Small ubiquitin-related modifier 1 (Homo sapiens), P63165; inhibition, % at 20 µM; AID 602429, 2012; 360,000 compounds, 0.33% hits; in the data active means inhibition above about 37%
Target sequence (P63165 whole entry, looked up): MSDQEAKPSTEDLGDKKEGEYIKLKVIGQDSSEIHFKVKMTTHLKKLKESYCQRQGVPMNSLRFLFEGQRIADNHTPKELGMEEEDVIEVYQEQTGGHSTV
LMPTP block – LMPTP phosphatase inhibitors, primary screen, biochemical, fluorescence intensity, uHTS; 360,000 compounds, 0.22% hits; AID 651560, 2012; Low molecular weight phosphotyrosine protein phosphatase (Homo sapiens), P24666; recombinant LMPTP-A, OMFP fluorogenic substrate; inhibition, % at 20 µM;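 active means compounds that cut the enzyme signal by at least half of the control window in the single-dose screen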
Target sequence (P24666 whole entry, looked up): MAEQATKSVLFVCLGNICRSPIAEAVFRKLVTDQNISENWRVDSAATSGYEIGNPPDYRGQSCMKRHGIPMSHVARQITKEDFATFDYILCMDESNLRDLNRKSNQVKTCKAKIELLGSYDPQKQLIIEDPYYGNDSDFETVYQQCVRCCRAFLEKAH
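Test system – LMPTP-A enzyme · Amount – LMPTP-A at 0.625 nM final in the reaction · Buffer or medium – Bis-Tris pH 6.0, DTT, detergent · Reagent – OMFP 400 µM · Doses – single 20 µM dose · Schedule – reaction 50 min, room temperature, dark · Detection – fluorescence intensity of OMFP turnover product · Evaluation – percent inhibition versus substrate-only and uninhibited controls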
Scp-1 inhibitor – Scp-1 phosphatase inhibitors, primary screen, biochemical, colorimetric, uHTS; Carboxy-terminal domain RNA polymerase II polypeptide A small phosphatase 1 (Homo …; Recombinant Scp1, phosphopeptide, malachite green phosphate absorbance; inhibition, % at 20 µM; 340,000 compounds, 0.88% hits; AID 493091, 2011;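 active means inhibition above about 50% at 20 µM, limit read from the data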
Target sequence (Q9GZU7 76-261 limits assumed): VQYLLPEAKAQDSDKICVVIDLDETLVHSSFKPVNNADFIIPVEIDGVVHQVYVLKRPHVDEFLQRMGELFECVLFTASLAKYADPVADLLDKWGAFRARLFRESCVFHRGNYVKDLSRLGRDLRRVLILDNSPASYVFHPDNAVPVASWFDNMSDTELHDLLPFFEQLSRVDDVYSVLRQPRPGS
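System: SCP-1 catalytic domain; Reagent: Phospho 17-mer peptide substrate; Doses: one concentration, 20 µM, with 1.0% DMSO; Incubation: 45 min room-temperature reaction, 5 min colour, 30 min stabiliser; Signal: Phosphate-binding colour reagent, absorbance read at 630 nm.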
DNMT1 block – human DNMT1 methyltransferase inhibitors, primary screen, biochemical, molecular beacon, fluorescence, HinP1I cleavage, uHTS. DNA (cytosine-5)-methyltransferase 1 (Homo sapiens), P26358. inhibition (reported as % activation of signal), % at 10 µM. 360,000 compounds, 0.83% hits; in the data active means inhibition above about 50%
STEP inh – STEP phosphatase inhibitors, primary screen, biochemical, fluorescence intensity, uHTS. inhibition, % at 20 µM. 360,000 compounds, 0.25% hits. recombinant STEP, OMFP fluorogenic substrate. AID 588621, 2011;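 active means inhibition at 20 µM, scaled per plate between control wells, above about 37%, limit read from the data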
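Assay system: isolated STEP enzyme. Buffer or medium: pH 6.0 Bis-Tris with DTT and Tween 20. Also added: fluorogenic phosphatase substrate OMFP at 25 µM final. Dosing: 20 µM, 1% DMSO. Timing: 20 min reaction, room temperature, in the dark. Measured by: fluorescence intensity, excitation 480 nm, emission 540 nm. Evaluation: normalized % inhibition.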
Scp-1 conf – Scp-1 phosphatase inhibitors, retest, confirmation, biochemical, colorimetric, single concentration. AID 540281, 2011. inhibition, % at 20 µM. recombinant SCP-1 catalytic domain, phosphate release, malachite green absorbance. shares compounds with Scp-1 inhibitor. 2,500 compounds, 61% hits
Scp-1 MG ctr – colorimetric readout interference by compounds, confirmation, artefact control for Scp-1 inhibitor project, biochemical, single concentration; apparent inhibition (interference), % at 20 µM; 2,500 tested, under 10 active; Colorimetric interference counterscreen, malachite green absorbance 630 nm; shares compounds with Scp-1 inhibitor;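 further: compounds added after enzyme reaction finished so only phosphate colour detection is probed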
Scp-1 Tm shift – Scp-1 binding by thermal shift, confirmation, orthogonal assay for Scp-1 inhibitor project, biophysical, differential scanning fluorimetry; AID 540329, 2011; Recombinant SCP1, Sypro Orange thermal shift Tm; 1,500 compounds, 25% hits; shares compounds with Scp-1 inhibitor; thermal shift relative to vanadate control, % at 40 µM;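 active means substances whose mean melting-temperature shift, as a percentage of the reference inhibitor's shift, reaches about 5.3%, limit read from the data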
DNMT1 interf DR – spectral interference with molecular beacon fluorescence, dose response, artefact control for DNMT1 inhibitor project, biochemical, fluorescent molecular beacon. IC50, µM. AID 602382, 2012. shares compounds with DNMT1 block. 200 tested, under 10 active. spectral interference counter-screen; call rule not given here
DNMT1 inh conf – DNMT1 methyltransferase inhibitor retest, confirmation, biochemical, molecular beacon, fluorescence, single concentration; shares compounds with DNMT1 block; DNMT1 molecular beacon HinP1I cleavage; inhibition, % at 10 µM; 2,300 compounds, 8% hits;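 active means average inhibition of at least 30% in the single-concentration confirmation test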
Beacon interf – counter-screen for DNMT1 inhibitors: spectral interference; shares compounds with DNMT1 block; DNMT1 molecular beacon spectral interference counterscreen, fluorescence 485/520; activation (fluorescence interference), % at 10 µM; 2,300 compounds, 1% hits;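 active means activation of at least 30% at 10 µM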;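 further: DNMT1 catalytic domain with a HinP1I cleavage step and a FAM/dabcyl DNA beacon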
Each line names hits and unclear results; the compound was inactive in the other large screens (follow-up assays come after a bar, where shown). Sampled rows, rich in hits. Any-hit rate of the full collection: about 1.8%.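 How the source made its calls, unless noted: active means inhibition of at least 30% at 20 µM; inactive means the rest.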

Cc1c(C(=O)N2CC[C@@H](N3CCC(O)CC3)[C@H](O)C2)[nH]c2ccc(Cl)cc12	none
C/C=C/C=C/C(=O)[C@@H]1[C@@H]([C@]2(C)OC(=O)C(C)=C2O)[C@H]2/C(=C(O)/C=C/C=C/C)C(=O)[C@]1(C)C(=O)C2(C)O (some centres not stated)	Scp-1 inhibitor 71.8, DNMT1 block 84.9 | Scp-1 conf 51.3 | Scp-1 MG ctr inactive | Scp-1 Tm shift 11.1 | DNMT1 interf DR inactive | DNMT1 inh conf 61.3 | Beacon interf inactive
C=C(C)C(=O)Nc1cccc(C2=NOC3(C2)C[C@@H](C(N)=O)N(C(=O)c2cc([N+](=O)[O-])cc([N+](=O)[O-])c2)C3)c1 (some centres not stated)	SUMO1 PPI mod 45.6, Scp-1 inhibitor 61.3, DNMT1 block 86.7 | Scp-1 conf 49.4 | Scp-1 MG ctr inactive | Scp-1 Tm shift inactive | DNMT1 inh conf inactive | Beacon interf inactive
CC(=O)c1ccc(OCc2cn(CC(=O)c3ccc(O)cc3)nn2)cc1	none
CCOc1ccc(CCNC(=O)/C=C/c2ccco2)cc1OCC	Scp-1 inhibitor 67.3 | Scp-1 conf inactive | Scp-1 MG ctr inactive
N=C1/C(=C/c2ccco2)C(=O)N=C2SC(CC(=O)N3CCCC3)=NN12	Scp-1 inhibitor 73.3, DNMT1 block 63.7 | Scp-1 conf 62.9 | Scp-1 MG ctr inactive | Scp-1 Tm shift inactive | DNMT1 inh conf inactive | Beacon interf inactive
CSc1ccc(/C=C(\C(=O)O)c2ccc(S(=O)(=O)N3CCCC3)s2)cc1	Scp-1 inhibitor 69, DNMT1 block 86 | Scp-1 conf 68 | Scp-1 MG ctr inactive | Scp-1 Tm shift 5.6 | DNMT1 inh conf inactive | Beacon interf inactive
Cc1cc(C)cc(NC(=S)NC2CC3CCCC(C2)N3C2CC2)c1 (configuration not stated)	none
O=C(Nc1ccc(S(=O)(=O)Nc2nccs2)cc1)c1nn(-c2ccc(F)cc2)ccc1=O	LMPTP block 56, Scp-1 inhibitor 93, DNMT1 block 59 | Scp-1 conf 59 | Scp-1 MG ctr inactive | Scp-1 Tm shift inactive | DNMT1 inh conf inactive | Beacon interf inactive
Cc1onc(-c2ccccc2Cl)c1C(=O)NCc1ccco1	Scp-1 inhibitor 82.8, DNMT1 block 63.0 | Scp-1 conf inactive | Scp-1 MG ctr inactive | DNMT1 inh conf inactive | Beacon interf inactive
O=C(CCN1C(=O)c2cccc3cccc(c23)C1=O)NCc1cccnc1	none
O=C(Nc1sc(-c2ccccc2)cc1C(=O)O)c1ccccc1	none
Cc1ccc(N=Nc2ccc(O)c(/C=N\NC(=O)c3ccc(N)cc3)c2)cc1C	Scp-1 inhibitor 95, DNMT1 block 81 | Scp-1 conf 74 | Scp-1 MG ctr inactive | Scp-1 Tm shift inactive | DNMT1 inh conf inactive | Beacon interf inactive
COC(=O)c1cccc(NC(=S)Nc2cccc(Cl)c2C)c1	none
O=C(COc1cccc([N+](=O)[O-])c1)N/N=C/c1ccco1	Scp-1 inhibitor 63, DNMT1 block 59 | Scp-1 conf 45 | Scp-1 MG ctr inactive | Scp-1 Tm shift inactive | DNMT1 inh conf inactive | Beacon interf inactive
Cc1ccnc(NS(=O)(=O)c2ccc(NC(=O)Cc3cccs3)cc2)n1	Scp-1 inhibitor 60, DNMT1 block 90 | Scp-1 conf 73 | Scp-1 MG ctr inactive | Scp-1 Tm shift 6.8 | DNMT1 interf DR inactive | DNMT1 inh conf inactive | Beacon interf inactive
O=C(COC(=O)Cc1ccc(Cl)cc1)NCc1ccco1	Scp-1 inhibitor 82, DNMT1 block 88 | Scp-1 conf 71 | Scp-1 MG ctr inactive | Scp-1 Tm shift inactive | DNMT1 inh conf inactive | Beacon interf inactive
O=C(N/N=C/c1ccc(-c2ccccc2C(=O)O)o1)c1cccs1	Scp-1 inhibitor 52, DNMT1 block 63 | Scp-1 conf 71 | Scp-1 MG ctr inactive | Scp-1 Tm shift 6.5 | DNMT1 inh conf inactive | Beacon interf inactive
O=C(COC(=O)c1cc(-c2cccs2)nc2ccccc12)NCc1ccco1	Scp-1 inhibitor 56, DNMT1 block 51 | Scp-1 conf 56 | Scp-1 MG ctr inactive | Scp-1 Tm shift 7.0 | DNMT1 inh conf inactive | Beacon interf inactive
